{"source": "ChEMBL document CHEMBL1135704", "about": "“Design, synthesis, and evaluation of novel 2-substituted 3-hydroxypyridin-4-ones: structure-activity investigation of metalloenzyme inhibition by iron chelators” (J Med Chem, 2002)", "key": {"[1]": {"assay": "Partition coefficient (logP)", "type": "physicochemical", "settings": "octanol/water", "procedure,_shortened": "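Distribution coefficient D7.4 between 1-octanol and 50 mM MOPS pH 7.4 (mutually saturated). Ligand in aqueous phase at 0.5–1.5 absorbance near 280 nm; octanol added in aliquots, aqueous UV absorbance monitored continuously to equilibrium after each. D = [(A0−A1)/A1]·(Vw/Vo) per addition.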"}, "Rattus norvegicus [2]": {"system": "Rattus norvegicus", "assay": "The compound was tested in vivo for Iron Mobilization efficacy in Fe-Ferritin Loaded Rat model", "type": "functional", "procedure,_shortened": "(§1)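 One hour later chelator given orally at 450 µmol/kg (controls: equal volume water); individual metabolic cages, food returned 1 h post-dose. Killed 24 h after labelling; liver and GI tract with contents and feces gamma-counted. Mean ± SD, n = 5.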"}, "[3]": {"assay": "Inhibitory activity against 5-lipoxygenase, by using soybean lipoxygenase spectrophotometric assay", "parameters": "concentration or dose not given beside the values", "settings": "concentration not given here", "procedure,_shortened": "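Soybean lipoxygenase (10 000 units/mL stock in 0.2 M borate pH 9.0; final 500 units per 3.0 mL) preincubated 30 min at room temperature with chelator at 110 µM iron-binding equivalents or diluent; reaction started with linoleic acid in borate buffer. Linoleic hydroperoxide formation followed at 234 nm (ε 23600 M-1 cm-1); rate versus control gives % inhibition.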"}, "Rattus norvegicus [4]": {"species": "Rattus norvegicus", "assay": "The compound was tested for % iron mobilization in Fe-Ferritin Loaded Rat model", "type": "functional", "procedure,_shortened": "as §1"}}, "data": [{"smiles": "CC(=O)NCCC(=O)NCc1c(O)c(=O)cc(C)n1C", "values": [{"measurement": "logP", "setting": "[1]", "value": -1.7}, {"measurement": "Efficacy", "setting": "Rattus norvegicus [2]", "value": 5.9, "unit": "%"}, {"measurement": "inhibition", "setting": "[3]", "value": 3.8, "unit": "%"}, {"measurement": "Mobilization", "setting": "Rattus norvegicus [4]", "value": 9.7, "unit": "%"}]}, {"smiles": "CCCCc1c(O)c(=O)cc(C)n1C", "values": [{"measurement": "logP", "setting": "[1]", "value": 0.9}, {"measurement": "inhibition", "setting": "[3]", "value": 29.6, "unit": "%"}]}, {"smiles": "CCCCn1ccc(=O)c(O)c1C", "values": [{"measurement": "inhibition", "setting": "[3]", "value": 80, "unit": "%"}]}, {"smiles": "CCn1ccc(=O)c(O)c1C", "values": [{"measurement": "inhibition", "setting": "[3]", "value": 58.4, "unit": "%"}]}, {"smiles": "Cc1cc(=O)c(O)c(CNC(=O)C(C)C)n1C", "values": [{"measurement": "logP", "setting": "[1]", "value": -0.35}, {"measurement": "inhibition", "setting": "[3]", "value": 21, "unit": "%"}]}, {"smiles": "CCCCCn1ccc(=O)c(O)c1C", "values": [{"measurement": "inhibition", "setting": "[3]", "value": 90, "unit": "%"}]}, {"smiles": "CCCCCCCCn1ccc(=O)c(O)c1C", "values": [{"measurement": "inhibition", "setting": "[3]", "value": 98.7, "unit": "%"}]}, {"smiles": "CC(=O)NCc1c(O)c(=O)cc(C)n1C", "values": [{"measurement": "inhibition", "setting": "[3]", "value": 18.5, "unit": "%"}]}, {"smiles": "CCCNC(=O)CCC(=O)NCc1c(O)c(=O)cc(C)n1C", "values": [{"measurement": "logP", "setting": "[1]", "value": -0.701}, {"measurement": "Efficacy", "setting": "Rattus norvegicus [2]", "value": 19.4, "unit": "%"}, {"measurement": "inhibition", "setting": "[3]", "value": 2.1, "unit": "%"}, {"measurement": "Mobilization", "setting": "Rattus norvegicus [4]", "value": 23.3, "unit": "%"}]}, {"smiles": "CCCc1c(O)c(=O)cc(C)n1C", "values": [{"measurement": "logP", "setting": "[1]", "value": 0.4}, {"measurement": "inhibition", "setting": "[3]", "value": 30, "unit": "%"}]}, {"smiles": "CCCCCCn1ccc(=O)c(O)c1C", "values": [{"measurement": "inhibition", "setting": "[3]", "value": 93.2, "unit": "%"}]}, {"smiles": "CCc1c(O)c(=O)ccn1C", "values": [{"measurement": "logP", "setting": "[1]", "value": -0.21}, {"measurement": "inhibition", "setting": "[3]", "value": 48.5, "unit": "%"}]}, {"smiles": "Cn1ccc(=O)c(O)c1", "values": [{"measurement": "logP", "setting": "[1]", "value": -0.6}, {"measurement": "inhibition", "setting": "[3]", "value": 59.4, "unit": "%"}]}, {"smiles": "Cc1c(O)c(=O)ccn1C", "note": "[DEFERIPRONE]", "values": [{"measurement": "Efficacy", "setting": "Rattus norvegicus [2]", "value": 9.5, "unit": "%"}, {"measurement": "inhibition", "setting": "[3]", "value": 39.4, "unit": "%"}, {"measurement": "Mobilization", "setting": "Rattus norvegicus [4]", "value": 13.4, "unit": "%"}]}, {"smiles": "COCc1c(O)c(=O)cc(C)n1C", "values": [{"measurement": "logP", "setting": "[1]", "value": -0.41}, {"measurement": "inhibition", "setting": "[3]", "value": 14.8, "unit": "%"}]}, {"smiles": "CCC(=O)NCc1c(O)c(=O)cc(C)n1C", "values": [{"measurement": "logP", "setting": "[1]", "value": -0.72}, {"measurement": "inhibition", "setting": "[3]", "value": 13.5, "unit": "%"}]}]}
